Source: PubChem
CAL PDZ FP-1: blocks peptide binding to human CAL PDZ domain. purified CAL PDZ, TMR-peptide fluorescence polarization, 1 h. inhibition, % at 20 µM. 330,000 compounds, 0.02% hits. AID 504414;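 active = highest replicate inhibition of at least 40%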;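 note: plate controls were DMSO neutral control wells for no effect and unlabeled competitor peptide control wells for full effect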
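System: purified tagged CAL PDZ domain construct (CerCALP). Schedule: 1 h incubation at room temperature before polarization reading. Medium: 25 mM sodium phosphate pH 7.4, 150 mM NaCl, TCEP, IgG, Thesit. Read-out: percent inhibition from loss of millipolarization. Measured by: FP readout, S and P plane fluorescence. Probe or stimulus: fluorescent TMR peptide probe.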
CAL PDZ FP-2: blocks peptide binding to the human CAL PDZ domain; Q9HD26; purified CAL PDZ, TMR-peptide fluorescence polarization, 1 h; inhibition, % at 24.9 µM; 300,000 compounds, 0.92% hits; AID 602252;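 active = mean inhibition of at least 30% with at least half of replicates also reaching 30%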;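 note: 0% = DMSO neutral control and 100% = excess unlabeled competitor peptide PRC23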
ATG4B inh: ATG4B (human) cysteine protease inhibition; Q9Y4P1; ATG4B cleavage of LC3-PLA2, NBD-HPC fluorescence, 1 h; inhibition, % at 8.33 µM; 340,000 compounds, 0.51% hits; AID 504462; in the data active = inhibition above about 40%
SR-BI HDL uptake: blocks mouse SR-BI lipid uptake from DiI-HDL; 320,000 compounds, 0.96% hits; ldlA[mSR-BI] CHO cells, DiI-HDL uptake fluorescence, 3 h; AID 488896; inhibition, % at 12.5 µM;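 active = mean replicate inhibition of at least 70% and a set share of replicates each scoring 70 or more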;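 note: 0% = median of neutral control wells and 100% = median of positive control wells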
Target sequence (Q61009 whole entry, looked up): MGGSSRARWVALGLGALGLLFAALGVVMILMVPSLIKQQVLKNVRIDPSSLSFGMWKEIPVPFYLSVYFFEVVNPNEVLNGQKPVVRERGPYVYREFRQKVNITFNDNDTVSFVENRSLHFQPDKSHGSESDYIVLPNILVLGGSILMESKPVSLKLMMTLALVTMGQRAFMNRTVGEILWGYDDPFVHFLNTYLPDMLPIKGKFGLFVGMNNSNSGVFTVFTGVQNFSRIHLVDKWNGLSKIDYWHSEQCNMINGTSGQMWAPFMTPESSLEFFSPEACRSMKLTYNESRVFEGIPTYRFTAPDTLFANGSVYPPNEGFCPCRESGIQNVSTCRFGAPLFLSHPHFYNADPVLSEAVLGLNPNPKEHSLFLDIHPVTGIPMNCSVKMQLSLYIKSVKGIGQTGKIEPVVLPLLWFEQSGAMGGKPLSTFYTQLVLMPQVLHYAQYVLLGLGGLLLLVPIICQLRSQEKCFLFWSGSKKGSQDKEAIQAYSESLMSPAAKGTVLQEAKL
SR-BI uptake up: SR-BI HDL lipid transfer activation; activation, % at 12.5 µM; 320,000 compounds, 0.096% hits; CHO ldlA[mSR-BI] cells, DiI-HDL uptake fluorescence, 3 h; 100 = double the neutral-control signal; AID 504775;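 active = mean replicate activation of at least 60% and every replicate at or above 60%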;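 note: 0% = median plate neutral-control signal and 100% = twice that signal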
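Material: SR-BI-overexpressing, LDLR-lacking CHO cells; schedule: compound exposure 3 h, 37 °C; reagent: DiI-labelled HDL at 10 µg/mL final; technique: bottom-read fluorescence, 550/595 nm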
ATG4B conf: ATG4B (human) inhibition, single-dose confirmed; shares compounds with ATG4B inh; ATG4B protease fluorescent substrate cleavage assay; inhibition, % at 8.33 µM; 320 compounds, 92% hits; AID 504757; in the data active = inhibition above about 39%
PLA2 ctr: inhibits human PLA2, flagging false ATG4B inhibitors | inhibition, % at 8.33 µM | 1,600 compounds, 66% hits | purified PLA2, NBD-C6-HPC fluorescence, 45 min | shares compounds with ATG4B inh | AID 588402; in the data active = inhibition above about 50%
Target sequence (P04054 whole entry, looked up): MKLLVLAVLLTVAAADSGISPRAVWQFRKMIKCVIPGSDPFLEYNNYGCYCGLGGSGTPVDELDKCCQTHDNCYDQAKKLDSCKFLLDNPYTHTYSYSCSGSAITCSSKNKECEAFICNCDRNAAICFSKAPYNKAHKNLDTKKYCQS
* = called active by the depositor. Most compounds without a hit are left out; they make up all but 2.3% or so of the library.

For Cc1cc(N/N=C/c2ccc(F)cc2)nc(NCc2ccccc2)n1 the results were ATG4B inh 71* and PLA2 ctr 64*.
`COc1ccc(N(CC(=O)NCc2ccco2)C(=O)CCC(=O)Nc2ccccn2)cc1` gave CAL PDZ FP-1 -3, CAL PDZ FP-2 -2, ATG4B inh 0, SR-BI HDL uptake 1 and SR-BI uptake up -1.
`O=C(NCC(=O)N1CCN(c2ccccc2)CC1)c1ccco1` gave CAL PDZ FP-1 -2, CAL PDZ FP-2 0, ATG4B inh -3, SR-BI HDL uptake -15 and SR-BI uptake up 15.
For Cc1cc(C)cc(-n2c(C)cc(/C=C3\C(=N)N4N=C(CC(C)C)SC4=NC3=O)c2C)c1 the results were CAL PDZ FP-1 -2, CAL PDZ FP-2 -3, ATG4B inh 44*, SR-BI HDL uptake 16, SR-BI uptake up -16, ATG4B conf 46* and PLA2 ctr 47.
Screening c1ccc(-c2csc(NC3CCCCC3)n2)cc1 returned CAL PDZ FP-1 -1, CAL PDZ FP-2 -1, ATG4B inh 15, SR-BI HDL uptake 3 and SR-BI uptake up -3.
For O=c1n(Cc2ccccc2Cl)nc2n1-c1ccccc1SC2 the results were CAL PDZ FP-1 -2, CAL PDZ FP-2 -8, ATG4B inh 52*, SR-BI HDL uptake 33, SR-BI uptake up -33 and PLA2 ctr 54*.
Screening Cc1ccc(C(=O)NCC(=O)N2CCc3ccccc3C2)cc1C returned CAL PDZ FP-1 -1, CAL PDZ FP-2 -3, ATG4B inh 1, SR-BI HDL uptake 12 and SR-BI uptake up -12.
`O=C(Nc1nc(-c2ccc3c(c2)OCCO3)cs1)c1ccco1` gave CAL PDZ FP-1 -3, CAL PDZ FP-2 -6, SR-BI HDL uptake 21 and SR-BI uptake up -21.
`COC(=O)c1cn(NC(=O)Cc2ccc(OC)c(OC)c2)c(=O)c2ccccc12` gave CAL PDZ FP-1 0, CAL PDZ FP-2 6, ATG4B inh 7, SR-BI HDL uptake -22 and SR-BI uptake up 22.
For O=C(CCn1c(=S)oc2ccccc21)NCCC1=CCCCC1 the results were CAL PDZ FP-1 -2, CAL PDZ FP-2 -5 and ATG4B inh 2.
`Cc1nc(Nc2ccc(Cl)c(Cl)c2)sc1C(/C=C/c1ccc2c(c1)OCO2)=NNc1ccc([N+](=O)[O-])cc1[N+](=O)[O-]` gave CAL PDZ FP-1 0, CAL PDZ FP-2 -6, ATG4B inh 0, SR-BI HDL uptake 9 and SR-BI uptake up -9.
`O=[N+]([O-])c1cccc(SSc2cccc([N+](=O)[O-])c2)c1` gave CAL PDZ FP-1 -1, CAL PDZ FP-2 -4, ATG4B inh -4, SR-BI HDL uptake 44 and SR-BI uptake up -44.
Screening C[n+]1cn(Cc2ccc(C#N)cc2)c2ccccc21 returned CAL PDZ FP-1 -1, CAL PDZ FP-2 -4, ATG4B inh 7, SR-BI HDL uptake 10 and SR-BI uptake up -10.
Screening O=C(c1ccc(Cl)cc1)c1oc2ccccc2c1CS(=O)(=O)c1ccccc1 returned CAL PDZ FP-1 -2, ATG4B inh 43*, SR-BI HDL uptake 38, SR-BI uptake up -38 and PLA2 ctr -11.
COc1ccc(C(=O)/C=C/c2cccc(OCc3ccccc3)c2)cc1CSCC(=O)O was read as CAL PDZ FP-1 -2, CAL PDZ FP-2 -6, ATG4B inh 49*, SR-BI HDL uptake -8, SR-BI uptake up 8 and PLA2 ctr 61*.
O=C(Nc1ccc2nc(-c3cccs3)c(-c3cccs3)nc2c1)NC1CC1 was read as CAL PDZ FP-1 1, ATG4B inh 72*, SR-BI HDL uptake 27, SR-BI uptake up -27 and PLA2 ctr 81*.
`O=C(O)c1cc(N2N=C(C(F)(F)F)/C(=C/C=C/c3ccco3)C2=O)ccc1Cl` gave CAL PDZ FP-2 -2, ATG4B inh 96*, SR-BI HDL uptake 32, SR-BI uptake up -32 and PLA2 ctr 78*.
For Cc1ccc(-n2nnnc2SCC(=O)Nc2ccccc2-c2ccccc2)cc1C the results were CAL PDZ FP-1 -3, CAL PDZ FP-2 -3, ATG4B inh 52*, SR-BI HDL uptake -14, SR-BI uptake up 14 and PLA2 ctr 48.
`C/C(CCc1ccco1)=N\NC(=O)CNc1cccc2ccccc12` gave CAL PDZ FP-1 -3, CAL PDZ FP-2 4, ATG4B inh -9, SR-BI HDL uptake 3 and SR-BI uptake up -3.
O=C(COC(=O)c1cc(-c2ccco2)nc2ccccc12)NCc1ccccc1 was read as CAL PDZ FP-2 -4, ATG4B inh 0, SR-BI HDL uptake -7 and SR-BI uptake up 7.
CCOC(=O)C(NC(=O)N(C)C)(Nc1sc(C)c(CC)c1C#N)C(F)(F)F (configuration not stated) was read as CAL PDZ FP-1 0, CAL PDZ FP-2 -3, ATG4B inh -6, SR-BI HDL uptake -5 and SR-BI uptake up 5.
O=C(Nc1ccc(C(=O)c2ccc(C(=O)O)c(C(=O)O)c2)cc1)c1ccccc1 was read as CAL PDZ FP-1 -1, CAL PDZ FP-2 7, ATG4B inh 1, SR-BI HDL uptake -20 and SR-BI uptake up 20.
`CC(=O)Nc1ccc(NC(=O)CSc2ccc(-c3ccc4c(c3)OCO4)nn2)cc1` gave CAL PDZ FP-1 0, CAL PDZ FP-2 2, ATG4B inh 10, SR-BI HDL uptake -17 and SR-BI uptake up 17.
For Cc1nnc(N2CCCC(C(=O)NCc3cccc(F)c3)C2)c2nn(-c3ccccc3)c(C)c12 (configuration not stated) the results were CAL PDZ FP-1 -3, CAL PDZ FP-2 21, ATG4B inh 50*, SR-BI HDL uptake 13, SR-BI uptake up -13 and PLA2 ctr 37.
Cc1ccc(-c2csc(NC(=O)c3cccc(C)c3)c2C(=O)O)cc1 was read as CAL PDZ FP-1 -1, ATG4B inh 45*, SR-BI HDL uptake 4, SR-BI uptake up -4 and PLA2 ctr 52*.
Screening O=C1Nc2cc(C(=O)N3CCc4ccccc4C3)ccc2S/C1=C\c1ccccc1 returned CAL PDZ FP-1 -1, CAL PDZ FP-2 0, ATG4B inh 73*, SR-BI HDL uptake 2, SR-BI uptake up -2 and PLA2 ctr 78*.
Screening Cc1[nH]n(-c2ccccc2)c(=O)c1N=Nc1cccc(Cl)c1 returned CAL PDZ FP-1 -1, CAL PDZ FP-2 -2, ATG4B inh 3, SR-BI HDL uptake 6 and SR-BI uptake up -6.
